Measurements reported in PMC2805153 (Molecular cancer therapeutics, 2009).
“Also recorded” adds a separate entry of the source.

Key:
human breast tumor cells = experiment: Growth assay, breast tumor cells in general; assay type: cell-based; conditions: SK-BR-3 and MDA-MB-231 breast tumor cells, 72 hours of treatment
Summary of the method: (§1)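 SK-BR-3 and MDA-MB-231 cells were grown in RPMI 1640 with 1.5% FBS at 37°C and 5% CO2, seeded at 5,000/well, and rested 18–24 h. Test compound or vehicle was added for 72 h (DMSO ≤0.2%). CellTiter-Glo ATP luminescence gave viable cells.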

[1] = tested on: MDA-MB-231 breast tumor cells; experiment: Growth assay; assay type: cell-based, human
Summary of the method: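 MDA-MB-231 cells went into RPMI 1640 with 1.5% FBS at 5,000/well and rested 18–24 h. Optional 1 h pretreatment with NOR-3 came next, then test compound or vehicle for 72 h (DMSO ≤0.2%). Viable cells were read as ATP luminescence (CellTiter-Glo).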

PDE5A = PDE5A (Homo sapiens, UniProt O76074); experiment: Recombinant PDE isozyme IMAP FP assay; assay type: biochemical
Summary of the method: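 Commercial recombinant PDE isozyme at 0.25 mg/mL, preincubated with test compound 30 min at 30°C. Substrate mix of 25 nM each fluorescein-cAMP and TAMRA-cGMP then added for 90 min at 30°C, with cAMP and cGMP hydrolysis read together. Binding reagent stops reaction; IMAP fluorescence polarization read. DMSO ≤2%. IC50 from 10 concentrations, ≥2 replicates each, versus vehicle, four-parameter logistic fit; experiments repeated at least twice.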

PDE10A = PDE10A (Homo sapiens, UniProt Q9Y233); experiment: Recombinant PDE isozyme IMAP FP assay; assay type: biochemical; conditions: SS tested up to 200 μM
PDE7A = PDE7A (Homo sapiens, UniProt Q13946); experiment: Recombinant PDE isozyme IMAP FP assay; assay type: biochemical; conditions: cAMP substrate; SS tested up to 200 μM
breast tumor cells [2] = experiment: TUNEL labeling; assay type: cell-based, human; conditions: data not shown
MDA-MB-231 cells = experiment: Intracellular cGMP assay; assay type: cell-based, human
Summary of the method: (§2)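 Cells were seeded at 1×10^6 per 10 cm dish: HMEC in MEGM, MDA-MB-231 in RPMI 1640 with 1.5% FBS. After 48 h they were exposed to test compound or vehicle for 30 min, then lysed. Intracellular cGMP was measured by direct competitive EIA, optical density at 630 nm.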

COX-1 = conditions: read-out: IC50 to inhibit COX-1; cited from earlier work
[3] = tested on: PKG (VASP phosphorylation) in MDA-MB-231 cells; experiment: VASP Ser239 phosphorylation western blot; assay type: cell-based, human
Summary of the method: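 MDA-MB-231 cells were treated with test compound across doses and times, then lysed in Tris-acetate/Triton X-100/NaF buffer at pH 7.4. Lysate (30 μg protein) was separated by 12% SDS-PAGE and transferred to nitrocellulose, blocked in 5% BSA in TBS-0.05% Tween-20. Blots were probed for phospho-VASP Ser239 and total VASP with HRP secondaries and detected by chemiluminescence on film.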

PDE6C = PDE6C (Homo sapiens, UniProt P51160); experiment: Recombinant PDE isozyme IMAP FP assay; assay type: biochemical; conditions: cGMP substrate; SS tested up to 200 μM
[4] = tested on: SK-BR-3 breast tumor cells; experiment: Growth assay; assay type: cell-based; conditions: Homo sapiens, SK-BR-3, 72 h, read-out: growth inhibition IC50
Summary of the method: as §1

HMEC [5] = experiment: Intracellular cGMP assay; assay type: cell-based, human; conditions: 30 minutes of treatment
Summary of the method: as §2

PDE11A = PDE11A (Homo sapiens, UniProt Q9HCR9); experiment: Recombinant PDE isozyme IMAP FP assay; assay type: biochemical; conditions: SS tested up to 200 μM
[6] = tested on: normal human mammary epithelial cells (HMEC); experiment: Growth assay; assay type: cell-based; conditions: 72 h, read-out: growth inhibition IC50
Summary of the method: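 Primary normal mammary epithelial cells were grown in MEGM complete medium and seeded at 5,000/well. After 18–24 h they received test compound or vehicle for 72 h (DMSO ≤0.2%). ATP-based luminescence (CellTiter-Glo) measured viable cells.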

[7] = tested on: MDA-MB-231, SKBR3, and ZR75-1 cells; experiment: Caspase3/7 Glo apoptosis assay; assay type: cell-based, human; conditions: 100 μM, 5 hours
Summary of the method: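 MDA-MB-231 and SK-BR-3 cells were kept in RPMI 1640 with 10% FBS, with serum cut to 1.5% FBS for the assay, at 37°C and 5% CO2. Cells were seeded at 10,000/well, rested 18–24 h, then given test compound or vehicle (DMSO ≤0.2%). Caspase 3/7 activation was read as luminescence from Caspase3/7 Glo substrate cleavage.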

[8] = tested on: PDE activity in HMEC lysates; experiment: IMAP FP PDE assay in HMEC lysates; assay type: biochemical, human
Summary of the method: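 HMEC were lysed in ice-cold buffer (20mM Tris-acetate, 5mM Mg acetate, 1mM EGTA, 0.8% Triton X-100, 50mM NaF, protease inhibitors, pH 7.4) and cleared at 10,000g, 10 min, 4°C. Lysate at 0.25 mg/mL was preincubated with test compound 30 min at 30°C. Substrate was 25 nM each Fl-cAMP and TAMRA-cGMP, run 90 min at 30°C. Reactions were stopped with IMAP binding reagent and read by FP (DMSO ≤2%). IC50 came from 10 concentrations, ≥2 replicates.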

PDE9A = PDE9A (Homo sapiens, UniProt O76083); experiment: Recombinant PDE isozyme IMAP FP assay; assay type: biochemical; conditions: cGMP substrate; SS tested up to 200 μM
[9] = tested on: PDE activity in SK-BR-3 and MDA-MB-231 cell lysates; experiment: IMAP FP PDE assay in tumor cell lysates; assay type: biochemical, human; conditions: for inhibition of cGMP hydrolysis: tumor cell lysates, TAMRA-cGMP substrate
PDE4A = PDE4A (Homo sapiens, UniProt P27815); experiment: Recombinant PDE isozyme IMAP FP assay; assay type: biochemical; conditions: cAMP substrate; SS tested up to 200 μM
HMEC [10] = experiment: Caspase3/7 Glo apoptosis assay; assay type: cell-based, human; conditions: 5 hours, staurosporine 1μM positive control
Summary of the method: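 HMEC grown in MEGM complete medium were seeded at 10,000 cells/well and left 18–24 h. They were then exposed to test compound or vehicle (DMSO ≤0.2%), with 1μM staurosporine as positive control. Apoptosis was read as Caspase3/7 Glo luminescence from cleavage of a caspase 3/7 substrate.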

[11] = tested on: ZR75-1 breast tumor cells; experiment: Growth assay; assay type: cell-based; conditions: Homo sapiens, ZR-75-1, 72 h, read-out: growth inhibition IC50
Summary of the method: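 Cells seeded at 5,000/well were rested 18–24 h, then treated with test compound or vehicle for 72 h (DMSO ≤0.2%). Growth was scored as viable-cell ATP luminescence (CellTiter-Glo) against vehicle.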

PDE8A = PDE8A (Homo sapiens, UniProt O60658); experiment: Recombinant PDE isozyme IMAP FP assay; assay type: biochemical; conditions: cAMP substrate; SS tested up to 200 μM
breast tumor cells [12] = experiment: Cell cycle distribution; assay type: cell-based, human; conditions: conditions of the growth assays, data not shown
[13] = MDA-MB-231, 30 minutes of treatment
[14] = breast tumor cells, line not given

PDE11A, sequence (Q9HCR9 whole entry): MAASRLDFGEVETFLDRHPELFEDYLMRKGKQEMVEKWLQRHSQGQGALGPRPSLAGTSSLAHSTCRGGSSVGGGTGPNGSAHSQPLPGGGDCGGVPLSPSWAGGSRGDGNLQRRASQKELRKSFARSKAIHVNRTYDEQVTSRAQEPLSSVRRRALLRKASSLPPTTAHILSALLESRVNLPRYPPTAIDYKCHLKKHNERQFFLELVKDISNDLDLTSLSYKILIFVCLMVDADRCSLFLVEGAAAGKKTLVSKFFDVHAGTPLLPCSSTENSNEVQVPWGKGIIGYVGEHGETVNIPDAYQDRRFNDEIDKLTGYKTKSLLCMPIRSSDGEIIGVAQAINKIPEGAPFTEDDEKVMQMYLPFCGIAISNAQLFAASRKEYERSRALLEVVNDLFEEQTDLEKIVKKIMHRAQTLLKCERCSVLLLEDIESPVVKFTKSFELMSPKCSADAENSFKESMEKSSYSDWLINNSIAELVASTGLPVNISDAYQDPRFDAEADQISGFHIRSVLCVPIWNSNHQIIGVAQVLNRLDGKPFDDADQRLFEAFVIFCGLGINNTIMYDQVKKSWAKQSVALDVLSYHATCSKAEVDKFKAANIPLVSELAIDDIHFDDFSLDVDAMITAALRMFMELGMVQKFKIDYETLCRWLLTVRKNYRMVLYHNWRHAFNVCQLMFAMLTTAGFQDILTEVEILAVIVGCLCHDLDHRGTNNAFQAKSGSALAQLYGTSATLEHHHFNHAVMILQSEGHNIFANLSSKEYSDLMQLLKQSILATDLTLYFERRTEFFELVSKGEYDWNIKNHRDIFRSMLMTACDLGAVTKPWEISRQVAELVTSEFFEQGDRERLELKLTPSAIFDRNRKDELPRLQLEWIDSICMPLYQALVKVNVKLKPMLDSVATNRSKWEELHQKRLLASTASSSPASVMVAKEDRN
PDE10A, sequence (Q9Y233 290-1055 limits assumed): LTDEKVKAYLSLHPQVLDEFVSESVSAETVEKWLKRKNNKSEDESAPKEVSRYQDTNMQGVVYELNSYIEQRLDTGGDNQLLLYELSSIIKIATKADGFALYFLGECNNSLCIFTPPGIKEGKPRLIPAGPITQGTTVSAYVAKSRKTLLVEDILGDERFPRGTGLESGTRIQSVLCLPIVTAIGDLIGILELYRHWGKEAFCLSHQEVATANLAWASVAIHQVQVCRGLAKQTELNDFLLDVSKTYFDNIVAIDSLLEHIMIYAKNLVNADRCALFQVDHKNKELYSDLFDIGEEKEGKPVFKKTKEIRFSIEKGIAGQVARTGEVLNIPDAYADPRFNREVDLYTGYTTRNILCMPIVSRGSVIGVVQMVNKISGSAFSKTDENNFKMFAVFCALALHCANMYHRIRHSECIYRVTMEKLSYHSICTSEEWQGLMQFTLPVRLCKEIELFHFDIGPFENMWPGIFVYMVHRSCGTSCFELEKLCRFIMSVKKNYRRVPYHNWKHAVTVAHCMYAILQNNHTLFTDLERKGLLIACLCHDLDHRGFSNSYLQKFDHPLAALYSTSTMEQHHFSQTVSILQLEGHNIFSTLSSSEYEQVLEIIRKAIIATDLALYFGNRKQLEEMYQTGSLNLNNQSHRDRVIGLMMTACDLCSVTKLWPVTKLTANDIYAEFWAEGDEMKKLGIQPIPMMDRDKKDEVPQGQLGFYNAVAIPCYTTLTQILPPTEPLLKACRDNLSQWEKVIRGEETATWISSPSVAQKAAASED
PDE6C, sequence (P51160 whole entry): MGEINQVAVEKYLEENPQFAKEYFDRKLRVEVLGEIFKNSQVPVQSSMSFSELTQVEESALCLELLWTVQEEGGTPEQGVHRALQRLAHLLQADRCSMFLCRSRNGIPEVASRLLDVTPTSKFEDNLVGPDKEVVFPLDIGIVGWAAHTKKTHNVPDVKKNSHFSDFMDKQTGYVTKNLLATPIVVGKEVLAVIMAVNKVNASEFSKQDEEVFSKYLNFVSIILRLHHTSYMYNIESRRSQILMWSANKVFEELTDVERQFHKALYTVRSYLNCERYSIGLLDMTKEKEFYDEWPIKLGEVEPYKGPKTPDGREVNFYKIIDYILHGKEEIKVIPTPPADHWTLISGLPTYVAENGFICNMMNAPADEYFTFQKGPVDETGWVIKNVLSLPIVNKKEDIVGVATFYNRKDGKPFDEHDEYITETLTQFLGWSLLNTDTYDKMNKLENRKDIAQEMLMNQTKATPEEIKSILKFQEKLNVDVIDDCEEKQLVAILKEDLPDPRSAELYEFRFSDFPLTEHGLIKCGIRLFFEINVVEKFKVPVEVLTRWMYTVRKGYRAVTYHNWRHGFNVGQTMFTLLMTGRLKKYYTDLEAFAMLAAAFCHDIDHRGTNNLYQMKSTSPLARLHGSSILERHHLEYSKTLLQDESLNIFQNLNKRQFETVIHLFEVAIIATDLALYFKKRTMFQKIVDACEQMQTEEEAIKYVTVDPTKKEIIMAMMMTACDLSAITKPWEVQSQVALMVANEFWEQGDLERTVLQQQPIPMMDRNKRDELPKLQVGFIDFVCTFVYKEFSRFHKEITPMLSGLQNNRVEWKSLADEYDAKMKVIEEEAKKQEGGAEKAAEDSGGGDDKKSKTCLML
PDE7A, sequence (Q13946 whole entry): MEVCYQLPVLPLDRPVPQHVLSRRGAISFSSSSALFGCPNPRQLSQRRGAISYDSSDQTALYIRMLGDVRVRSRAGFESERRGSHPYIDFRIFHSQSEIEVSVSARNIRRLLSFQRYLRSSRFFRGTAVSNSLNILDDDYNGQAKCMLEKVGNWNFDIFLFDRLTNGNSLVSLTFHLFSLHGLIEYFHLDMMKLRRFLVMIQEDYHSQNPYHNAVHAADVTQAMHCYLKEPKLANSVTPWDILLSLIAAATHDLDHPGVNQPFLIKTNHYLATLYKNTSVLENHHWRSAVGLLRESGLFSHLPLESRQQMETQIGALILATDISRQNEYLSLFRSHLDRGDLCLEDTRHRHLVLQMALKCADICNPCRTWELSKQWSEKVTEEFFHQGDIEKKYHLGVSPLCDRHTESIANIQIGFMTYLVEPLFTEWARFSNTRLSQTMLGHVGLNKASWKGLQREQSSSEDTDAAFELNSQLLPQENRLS
PDE8A, sequence (O60658 whole entry): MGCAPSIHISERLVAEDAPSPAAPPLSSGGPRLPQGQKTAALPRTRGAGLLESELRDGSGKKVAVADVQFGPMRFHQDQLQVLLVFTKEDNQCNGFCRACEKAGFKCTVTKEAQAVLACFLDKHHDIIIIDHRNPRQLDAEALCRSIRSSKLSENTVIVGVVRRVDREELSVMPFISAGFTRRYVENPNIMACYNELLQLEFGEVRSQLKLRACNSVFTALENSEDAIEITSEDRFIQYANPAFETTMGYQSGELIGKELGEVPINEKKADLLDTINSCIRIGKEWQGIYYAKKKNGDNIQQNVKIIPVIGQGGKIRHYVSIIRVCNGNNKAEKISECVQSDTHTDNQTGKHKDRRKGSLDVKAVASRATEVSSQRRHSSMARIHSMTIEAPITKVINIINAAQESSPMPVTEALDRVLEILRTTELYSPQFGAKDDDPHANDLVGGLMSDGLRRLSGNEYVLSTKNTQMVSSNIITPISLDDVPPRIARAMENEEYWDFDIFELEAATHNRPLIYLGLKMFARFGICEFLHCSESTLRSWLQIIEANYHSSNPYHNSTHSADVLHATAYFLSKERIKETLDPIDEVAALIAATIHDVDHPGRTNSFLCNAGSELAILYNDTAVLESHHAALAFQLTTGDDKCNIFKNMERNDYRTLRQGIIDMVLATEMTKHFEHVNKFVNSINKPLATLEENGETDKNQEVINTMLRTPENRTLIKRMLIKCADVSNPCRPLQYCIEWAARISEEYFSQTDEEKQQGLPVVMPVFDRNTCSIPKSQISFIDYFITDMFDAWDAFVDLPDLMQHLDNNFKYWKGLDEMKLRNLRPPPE
PDE4A, sequence (P27815 whole entry): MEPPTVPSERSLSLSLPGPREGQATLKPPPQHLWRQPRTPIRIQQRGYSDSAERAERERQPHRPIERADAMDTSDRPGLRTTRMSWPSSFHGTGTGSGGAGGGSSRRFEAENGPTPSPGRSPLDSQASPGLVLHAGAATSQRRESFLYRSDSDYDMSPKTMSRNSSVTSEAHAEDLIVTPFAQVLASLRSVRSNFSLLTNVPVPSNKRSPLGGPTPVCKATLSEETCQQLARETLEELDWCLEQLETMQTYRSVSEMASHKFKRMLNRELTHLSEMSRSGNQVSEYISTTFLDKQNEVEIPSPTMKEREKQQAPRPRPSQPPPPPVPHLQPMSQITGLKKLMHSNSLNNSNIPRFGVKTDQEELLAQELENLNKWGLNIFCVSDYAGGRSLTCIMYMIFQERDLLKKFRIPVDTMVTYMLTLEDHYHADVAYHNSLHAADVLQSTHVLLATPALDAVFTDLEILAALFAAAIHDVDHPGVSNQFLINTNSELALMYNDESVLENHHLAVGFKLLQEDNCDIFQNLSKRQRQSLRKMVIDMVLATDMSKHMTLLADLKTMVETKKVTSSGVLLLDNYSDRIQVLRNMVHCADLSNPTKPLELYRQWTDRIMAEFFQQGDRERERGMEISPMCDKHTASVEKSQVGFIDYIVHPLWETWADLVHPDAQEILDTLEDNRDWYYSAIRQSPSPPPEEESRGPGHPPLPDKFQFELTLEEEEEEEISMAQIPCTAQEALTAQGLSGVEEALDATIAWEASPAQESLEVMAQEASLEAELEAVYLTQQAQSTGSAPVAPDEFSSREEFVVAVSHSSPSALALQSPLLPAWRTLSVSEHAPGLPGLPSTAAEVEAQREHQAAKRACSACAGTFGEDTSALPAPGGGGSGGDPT

For `CCCCCC[C@@H]([C@@H](C)O)n1cnc2c(N)ncnc21` (racemic) [EHNA], the “tumor cell growth inhibitory activity” value (human breast tumor cells) was “none were found to be active”.
With `CC/C(=C\C(=N/O)C(N)=O)C(C)[N+](=O)[O-]` (racemic) [NOR-3, (±)-(E)-Ethyl-2-((E)-hydroxyimino)-5-nitro-3-hexenamide] the “tumor cell growth inhibitory activity” value (human breast tumor cells) was “inhibited the growth”.
In the case of `COCc1nc2c([nH]1)c(=O)n(C)c(=O)n2CC(C)C` [8-methoxymethyl-IBMX], the “tumor cell growth inhibitory activity” value (human breast tumor cells) is reported as “none were found to be active”.
In the case of `CC(C)Cn1c(=O)n(C)c(=O)c2[nH]cnc21` [IBMX, 3-Isobutyl-1-methylxanthine], the “tumor cell growth inhibitory activity” value (human breast tumor cells) is reported as “none were found to be active”.
In the case of `O=C1C(Nc2ccccc2)=CC(=O)c2ncccc21` [LY83583], the “effect on sensitivity to growth inhibition by doxorubicin” value ([1]; MDA-MB-231, control experiment, data not shown) is reported as “ineffective”.
For `Clc1cccc(Nc2nnc(-c3ccccc3)c3ccccc23)c1` [MY5445, 1-(3-chloroanilino)-4-phenylphthalazine], the “tumor cell growth inhibitory activity” value (human breast tumor cells) was “inhibited breast tumor cell growth” and the IC50 (PDE5A) was 14.3 µM.
In the case of `CSc1ccc(/C=C2/C(C)=C(CC(=O)O)c3cc(F)ccc32)cc1` [SS, sulindac sulfide], the “IC50, cAMP hydrolysis by PDE10A” value (PDE10A; cAMP substrate) is reported as “Inactive”, the “IC50, cGMP hydrolysis by PDE10A” value (PDE10A; cGMP substrate) is reported as “Inactive” and the “IC50, cAMP hydrolysis by PDE7A” value (PDE7A) is reported as “Inactive”. The TUNEL labeling (breast tumor cells [2]) was “increased TUNEL labeling”, the “concentration at which cGMP levels peak” value (MDA-MB-231 cells; [13]) was […] and the “increase of intracellular cGMP levels” value (MDA-MB-231 cells; [13]) was 2-3 fold. For the same molecule, the IC50 (COX-1) was […], the “change of growth inhibition IC50 after pre-treatment with GC activator NOR-3” value ([1]; 1 hour pretreatment with NOR-3, 72 hours of SS treatment) was “significant reduction in the IC50 value” and the IC50 ([1]; Homo sapiens, MDA-MB-231, 72 h, read-out: growth inhibition IC50) was 84 µM. For the same molecule, the “time at which VASP phosphorylation peaked” value ([3]; MDA-MB-231, 100 μM) was 1 h, the “concentration at which increases in VASP phosphorylation were apparent” value ([3]; MDA-MB-231, after 30 minutes of treatment) was […] and the “VASP phosphorylation at serine 239 (p-VASP levels)” value ([3]; MDA-MB-231, dose- and time-dependent) was “increased the levels of phosphorylated VASP”. The “IC50, cGMP hydrolysis by PDE6C” value (PDE6C) was “Inactive”, the IC50 [4] was 59 µM and the “increase of intracellular cGMP levels” value (HMEC [5]) was “failed to induce cGMP levels”. The “IC50, cAMP hydrolysis by PDE11A” value (PDE11A; cAMP substrate) was “Inactive”, the “IC50, cGMP hydrolysis by PDE11A” value (PDE11A; cGMP substrate) was “Inactive” and the IC50 [6] was 163 µM. The “increase in the activity of caspases 3 and 7 compared to vehicle” value [7] was 2-8 fold, the “inhibition of cAMP hydrolysis” value [8] was “did not affect” and the “inhibition of cGMP hydrolysis” value [8] was “did not affect”. The “IC50, cGMP hydrolysis by PDE9A” value (PDE9A) was “Inactive”, the “inhibition of cAMP hydrolysis” value ([9]; breast tumor cell lysates, Fl-cAMP substrate) was “did not significantly affect” and the “inhibition of cGMP hydrolysis” value [9] was “inhibited cGMP hydrolysis”. The “IC50, cAMP hydrolysis by PDE4A” value (PDE4A) was “Inactive”, the “activation of caspases 3 and 7” value (HMEC [10]) was “resistant” and the IC50 [11] was 76 µM. For the same molecule, the “IC50, cAMP hydrolysis by PDE8A” value (PDE8A) was “Inactive” and the “effect on cell cycle distribution” value (breast tumor cells [12]) was “did not have a significant effect”.
For `COc1cc2c(cc1OC)-c1c/c(=N\c3c(C)cc(C)cc3C)n(C)c(=O)n1CC2` [Trequinsin, trequinsin], the “tumor cell growth inhibitory activity” value (human breast tumor cells) was “inhibited breast tumor cell growth”.
With `OCCN(CCO)c1nc(N2CCCCC2)c2nc(N(CCO)CCO)nc(N3CCCCC3)c2n1` [dipyridamole] the “tumor cell growth inhibitory activity” value (human breast tumor cells) was “none were found to be active”.
With `C=C[C@@]1(C)CC(=O)[C@]2(O)[C@@]3(C)[C@@H](O)CCC(C)(C)[C@@H]3[C@H](O)[C@H](OC(C)=O)[C@@]2(C)O1` [forskolin] the “tumor cell growth inhibitory activity” value (human breast tumor cells) was “no significant growth inhibitory activity”.
For `Cc1[nH]c(=O)c(C#N)cc1-c1ccncc1` [milrinone], the “tumor cell growth inhibitory activity” value (human breast tumor cells) was “none were found to be active”.
In the case of `COc1ccc(C2CNC(=O)C2)cc1OC1CCCC1` (centres unmarked) [rolipram], the “tumor cell growth inhibitory activity” value (human breast tumor cells) is reported as “none were found to be active”.
In the case of `CCCc1nn(C)c2c(=O)[nH]c(-c3cc(S(=O)(=O)N4CCN(C)CC4)ccc3OCC)nc12` [sildenafil], the “tumor cell growth inhibitory activity” value (human breast tumor cells) is reported as “none were found to be active; also recorded: unable to inhibit breast tumor cell growth”, the “increase of intracellular cGMP levels” value (MDA-MB-231 cells; [14]) is reported as “unable to significantly increase intracellular cGMP levels” and the PKG activation [3, 14] is reported as “unable to significantly increase intracellular cGMP levels or activate PKG”. The “inhibition of cGMP hydrolysis” value [9] was “inhibit the majority of cGMP PDE activity”.
With `CN[C@@H]1C[C@H]2O[C@@](C)([C@@H]1OC)n1c3ccccc3c3c4c(c5c6ccccc6n2c5c31)C(=O)NC4` [staurosporine] the “activation of caspases 3 and 7” value (HMEC [10]) was “increased caspase activity”.
For `CCCOc1ccccc1-c1nc2nn[nH]c2c(=O)[nH]1` [zaprinast], the “tumor cell growth inhibitory activity” value (human breast tumor cells) was “none were found to be active”.
